These results are taken from ChEMBL document CHEMBL1144162, “Tetrahydropyridine-4-carboxamides as novel, potent transient receptor potential vanilloid 1 (TRPV1) antagonists” (Bioorg Med Chem, 2008).

The target of data set [1] is T1, Transient receptor potential cation channel subfamily V member 1 (Homo sapiens, UniProt Q8NER1). As to the kind of experiment: Antagonist activity at human recombinant TRPV1 expressed in human 1321N1 cells assessed as inhibition of capsaicin-induced calcium influx by FLIPR assay. The class given is functional, cell-based. The method, boiled down:
(§1)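 Ca2+ influx in 1321N1 cells stably expressing recombinant human or rat TRPV1, grown to confluency, loaded with fluo-4 AM (2 µM in D-PBS) 1–2 h at 23 °C, washed. Compound (11-point half-log range, D-PBS) added at 10 s, capsaicin 3 min later. FLIPR fluorescence read over 240 s; peak increase minus baseline as % of 0.05 µM capsaicin control; four-parameter logistic fit for IC50; mean of ≥2 experiments in triplicate.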

Data set [2] is described as follows: Plasma concentration in po dosed Sprague-Dawley rat after 1 hr. The class given is ADME, organism-based.
Data set [3] deals with Rattus norvegicus. Description: Analgesic activity against complete Freund's adjuvant-induced thermal hyperalgesia in Sprague-Dawley rat assessed as paw withdrawal latency at 30 umol/kg, po. The class given is functional. Put shortly: (§2)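 Male Sprague–Dawley rats (200–320 g), food withdrawn 16 h before oral dosing. Right hindpaw injected with 150 µL of 50% CFA in saline. Thermal hyperalgesia measured 48 h later as radiant-heat paw withdrawal on a 30 °C glass surface after 30 min habituation. Vehicle: 10% ethanol, 20% polysorbate-80, 70% PEG-400. Single-dose testing used 30 µmol/kg po, n = 6/group, versus vehicle.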

The species named for data set [4] is Rattus norvegicus. Description: Nocifensive activity against capsaicin-induced neuropathic pain in rat. The class given is functional.
Data set [5] is filed under the species Rattus norvegicus. Description: Analgesic activity against gamma carrageenan-induced thermal hyperalgesia in Sprague-Dawley rat. The class given is functional. Put shortly:
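Male Sprague–Dawley rats (200–320 g) received 100 µL of 1% carrageenan in saline into the right hindpaw plantar surface. Thermal hyperalgesia was tested 2 h later by radiant heat to the plantar surface in Plexiglass cubicles on a 30 °C glass floor, after 30 min habituation.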

Data set [6] relates to Rattus norvegicus. As to the kind of experiment: Analgesic activity against complete Freund's adjuvant-induced thermal hyperalgesia in po dosed Sprague-Dawley rat assessed as paw withdrawal latency. The class given is functional. The method, boiled down: as §2
The nature of data set [7]: Ratio of drug level in brain to plasma in po dosed Sprague-Dawley rat. The class given is ADME, organism-based. The method, boiled down: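 Male Sprague–Dawley rats (200–320 g), group-housed with free food and water, fasted 16 h before oral dosing. Compound given po in 10% ethanol, 20% polysorbate-80 and 70% PEG-400. Drug concentrations in brain and plasma were expressed as a [brain]:[plasma] ratio.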

For data set [8], the species on record is Rattus norvegicus. Description: Analgesic activity against skin incision-induced acute thermal hyperalgesia in Sprague-Dawley rat. The class given is functional. The method, boiled down: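 Under halothane (2–3%) anesthesia, a left hind paw plantar incision was made aseptically in male Sprague–Dawley rats. Rats recovered 2 h before thermal hyperalgesia testing.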

Data set [9] in a line: Aqueous solubility of the compound. The class given is physicochemical. Conditions: buffer.
In data set [10] the test system is Rattus norvegicus. As to the kind of experiment: Antinociceptive activity against hyperalgesia in po dosed rat Chung neuropathic pain model. The class given is functional.
Data set [11] in a line: Apparent permeability across human Caco-2 cell membrane. The class given is ADME, cell-based. On the technique in general: Caco-2 monolayers are a common model of the intestinal barrier.
The nature of data set [12]: Solubility in PEG-400. The class given is physicochemical. The method, boiled down:
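Solubility was measured in PEG-400 as an organic vehicle.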

For data set [13], the species on record is Rattus norvegicus. As to the kind of experiment: Analgesic activity against monosodium iodoacetate-induced osteoarthritis in rat. The class given is functional.
In data set [14] the target is T1, Transient receptor potential cation channel subfamily V member 1. Description: Antagonist activity at human recombinant TRPV1 expressed in human 1321N1 cells assessed as inhibition of N-arachidonoyl-dopamine-induced calcium influx by FLIPR assay. The class given is functional, cell-based. Put shortly:
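FLIPR fluo-4 Ca2+ influx in 1321N1 cells stably expressing human TRPV1, with 3 µM NADA as the stimulus. Compound is added before agonist challenge. Peak fluorescence increase over baseline is fit to a four-parameter logistic curve to give IC50.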

The species named for data set [15] is Rattus norvegicus. As to the kind of experiment: Analgesic activity against capsaicin-induced secondary mechanical allodynia in rat. The class given is functional.
Data set [16] deals with T1, Transient receptor potential cation channel subfamily V member 1. Description: Antagonist activity at human recombinant TRPV1 expressed in human 1321N1 cells assessed as inhibition of pH 5.5-induced calcium influx by FLIPR assay. The class given is functional, cell-based. The method, boiled down: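 Fluo-4 FLIPR Ca2+ assay in 1321N1 cells stably expressing human TRPV1, stimulated by low pH (pH 5.5) after compound preincubation. Peak fluorescence rise minus baseline is fit by a four-parameter logistic equation to give IC50.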

The target in data set [17] is Transient receptor potential cation channel subfamily V member 1 (Rattus norvegicus, UniProt O35433). As to the kind of experiment: Antagonist activity at rat TRPV1 expressed in human 1321N1 cells assessed as inhibition of capsaicin-induced calcium influx by FLIPR assay. The class given is functional, cell-based. The method, boiled down:
as §1

The subject of data set [18] is Rattus norvegicus. Description: Analgesic activity against complete Freund's adjuvant-induced mechanical allodynia in po dosed Sprague-Dawley rat. The class given is functional.
Data set [19] can be described thus: Half-life in po dosed Sprague-Dawley rat. The class given is ADME, organism-based. Conditions: in vivo.
Data set [20] can be described thus: Oral bioavailability in Sprague-Dawley rat. The class given is ADME, organism-based. Conditions: in vivo.
In data set [21] the target is Voltage-gated inwardly rectifying potassium channel KCNH2 (Homo sapiens, UniProt Q12809). As to the kind of experiment: Inhibition of human ERG.
Chain of Voltage-gated inwardly rectifying potassium channel KCNH2 (Q12809 whole entry): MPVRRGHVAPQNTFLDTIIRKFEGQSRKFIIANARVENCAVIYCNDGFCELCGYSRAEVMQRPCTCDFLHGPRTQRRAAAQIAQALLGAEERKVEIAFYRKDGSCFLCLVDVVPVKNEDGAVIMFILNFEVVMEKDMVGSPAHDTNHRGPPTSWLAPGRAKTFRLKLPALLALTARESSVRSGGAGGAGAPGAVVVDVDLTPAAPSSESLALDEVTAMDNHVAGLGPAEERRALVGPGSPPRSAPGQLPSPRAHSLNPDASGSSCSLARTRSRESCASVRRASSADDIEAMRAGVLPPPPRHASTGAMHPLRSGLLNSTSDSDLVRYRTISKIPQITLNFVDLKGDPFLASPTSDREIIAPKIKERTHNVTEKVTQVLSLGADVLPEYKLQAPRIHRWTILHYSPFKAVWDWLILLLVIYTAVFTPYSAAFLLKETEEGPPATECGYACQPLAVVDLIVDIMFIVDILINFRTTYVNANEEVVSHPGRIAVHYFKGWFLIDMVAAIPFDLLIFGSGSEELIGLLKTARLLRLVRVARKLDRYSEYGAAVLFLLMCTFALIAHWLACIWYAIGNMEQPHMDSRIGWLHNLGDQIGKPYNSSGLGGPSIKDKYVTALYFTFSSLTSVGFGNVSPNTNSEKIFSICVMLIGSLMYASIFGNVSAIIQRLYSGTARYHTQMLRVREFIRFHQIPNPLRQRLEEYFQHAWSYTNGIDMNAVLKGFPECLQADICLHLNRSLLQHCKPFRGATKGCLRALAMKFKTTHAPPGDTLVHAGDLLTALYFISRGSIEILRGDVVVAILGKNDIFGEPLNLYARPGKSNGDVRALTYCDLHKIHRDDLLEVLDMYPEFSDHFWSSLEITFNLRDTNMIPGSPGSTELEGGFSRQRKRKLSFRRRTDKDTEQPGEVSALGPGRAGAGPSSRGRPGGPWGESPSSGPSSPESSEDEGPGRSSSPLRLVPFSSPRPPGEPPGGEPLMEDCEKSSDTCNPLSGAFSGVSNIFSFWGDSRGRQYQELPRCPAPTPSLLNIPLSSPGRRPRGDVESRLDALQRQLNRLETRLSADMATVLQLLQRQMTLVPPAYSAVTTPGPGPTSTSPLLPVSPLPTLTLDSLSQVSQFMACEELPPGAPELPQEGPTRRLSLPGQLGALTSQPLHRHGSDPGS

Converted amounts (≈) assume the structure as drawn.

T1 sequence (Q8NER1 whole entry): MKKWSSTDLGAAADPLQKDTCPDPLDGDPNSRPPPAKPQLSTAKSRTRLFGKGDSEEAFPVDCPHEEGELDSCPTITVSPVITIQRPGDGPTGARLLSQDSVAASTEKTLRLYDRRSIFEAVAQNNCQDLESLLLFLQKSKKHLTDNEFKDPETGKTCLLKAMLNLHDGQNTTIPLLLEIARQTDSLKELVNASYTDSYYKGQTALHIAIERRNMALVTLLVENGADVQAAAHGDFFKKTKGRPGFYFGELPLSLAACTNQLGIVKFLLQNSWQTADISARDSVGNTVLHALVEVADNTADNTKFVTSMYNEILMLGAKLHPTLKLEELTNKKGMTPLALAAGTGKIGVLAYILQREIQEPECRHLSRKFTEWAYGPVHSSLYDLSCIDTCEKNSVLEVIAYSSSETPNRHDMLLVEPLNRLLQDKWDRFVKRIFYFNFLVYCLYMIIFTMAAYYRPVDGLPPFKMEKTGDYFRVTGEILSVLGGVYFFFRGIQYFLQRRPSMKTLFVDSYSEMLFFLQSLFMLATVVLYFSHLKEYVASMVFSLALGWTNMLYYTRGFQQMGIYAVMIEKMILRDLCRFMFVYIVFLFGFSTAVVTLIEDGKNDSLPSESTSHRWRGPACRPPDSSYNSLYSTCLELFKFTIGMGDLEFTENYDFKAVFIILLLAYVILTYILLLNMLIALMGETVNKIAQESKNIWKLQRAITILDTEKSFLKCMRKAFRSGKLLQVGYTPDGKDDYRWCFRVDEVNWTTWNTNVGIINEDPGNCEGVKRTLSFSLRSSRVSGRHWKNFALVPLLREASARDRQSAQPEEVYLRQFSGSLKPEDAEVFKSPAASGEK
Chain of Transient receptor potential cation channel subfamily V member 1 (Rattus norvegicus, UniProt O35433) (O35433 whole entry): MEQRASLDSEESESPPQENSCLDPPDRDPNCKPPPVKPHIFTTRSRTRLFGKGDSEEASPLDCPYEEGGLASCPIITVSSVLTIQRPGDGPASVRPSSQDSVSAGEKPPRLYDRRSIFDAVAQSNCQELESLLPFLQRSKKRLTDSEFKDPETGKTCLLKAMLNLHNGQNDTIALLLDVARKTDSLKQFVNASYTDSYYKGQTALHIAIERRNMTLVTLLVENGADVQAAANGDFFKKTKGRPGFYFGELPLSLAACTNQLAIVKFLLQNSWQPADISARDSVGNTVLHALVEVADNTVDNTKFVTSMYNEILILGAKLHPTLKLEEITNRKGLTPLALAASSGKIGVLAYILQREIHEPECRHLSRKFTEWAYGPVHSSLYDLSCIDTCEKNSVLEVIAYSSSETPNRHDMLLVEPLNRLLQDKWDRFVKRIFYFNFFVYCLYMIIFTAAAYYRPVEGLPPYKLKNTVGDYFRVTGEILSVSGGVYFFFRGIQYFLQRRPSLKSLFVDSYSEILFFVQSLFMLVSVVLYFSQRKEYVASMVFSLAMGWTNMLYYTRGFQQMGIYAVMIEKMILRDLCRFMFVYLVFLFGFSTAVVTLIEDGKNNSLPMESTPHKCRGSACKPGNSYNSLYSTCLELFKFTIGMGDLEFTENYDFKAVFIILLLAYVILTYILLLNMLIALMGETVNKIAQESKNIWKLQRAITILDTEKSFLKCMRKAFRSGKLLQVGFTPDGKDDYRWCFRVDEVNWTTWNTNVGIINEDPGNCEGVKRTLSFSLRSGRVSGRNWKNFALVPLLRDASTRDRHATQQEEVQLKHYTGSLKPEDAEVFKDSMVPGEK

On to `CC(C)(C)c1ccc(NC(=O)C2=CCN(c3ncccn3)CC2)cc1`, for which the IC50 in data set [1] amounted to 10 nM.

As to `CC(C)(C)c1ccc(NC(=O)C2=CCN(c3ccccc3F)CC2)cc1`, the 50% inhibitory concentration (IC50) in data set [1] turned out to be 265 nM.

Take `CC(C)(C)c1ccc(NC(=O)C2=CCN(c3ncccc3F)CC2)cc1`: in data set [1], the IC50 turned out to be 19 nM.

On to `O=C(Nc1ccc(Cl)cc1F)C1=CCN(c2ncccc2Cl)CC1`, for which the half-inhibitory concentration (IC50) in [1] worked out at 618 nM.

In the case of `O=C(Nc1ccc(S(=O)(=O)C(F)(F)F)cc1)C1=CCN(c2ncccn2)CC1`, the concentration at 1 h in data set [2] was 380 ng/mL. In addition, in the data set with Rattus norvegicus [3], the Efficacy is reported as 53%. Further, the IC50 in data set [1] was 44 nM.

On to `CC(C)(C)c1ccc(NC(=O)c2ccc(-c3ccccn3)cc2)cc1`, for which, in data set [1], the IC50 was 42 nM.

As for `O=C(Nc1ccc(S(=O)(=O)C(F)(F)F)cc1)C1=CCN(c2ncccc2F)CC1`, the concentration at 1 h in [2] was 900 ng/mL. Further, the Efficacy in the data set on Rattus norvegicus [3] came out at 51%. In addition, the IC50 in data set [1] was 67 nM.

Compound `Cc1cccnc1N1CC=C(C(=O)Nc2ccc(S(=O)(=O)C(F)(F)F)cc2)CC1` displayed a concentration at 1 h in [2] of 960 ng/mL. Also, the Efficacy with Rattus norvegicus [3] is listed as 53%. Further, in data set [1], the IC50 is 35 nM.

In the case of `CC(C)(C)c1ccc(NC(=O)C2CCN(c3ncccc3Cl)CC2)cc1`, the IC50 in [1] was determined as 196 nM.

Consider `CC(C)(C)c1ccc(NC(=O)C2=CCN(c3ncccc3C(F)(F)F)CC2)cc1`, for which, in the data set with Rattus norvegicus [3], the Activity is on record as 28%. Also, the IC50 in data set [1] is 6 nM.

In the case of `O=C(Nc1ccc(Cl)c(F)c1)C1=CCN(c2ncccc2Cl)CC1`, the IC50 in data set [1] was 78 nM.

Turning to `O=C(Nc1ccc(S(=O)(=O)C(F)(F)F)cc1)C1=CCN(c2ncccc2C(F)(F)F)CC1`, the ED50 in the data set filed under Rattus norvegicus [4] is 10 µmol/kg; in the data set filed under Rattus norvegicus [5], 25 µmol/kg; in the data set with Rattus norvegicus [6], 12 µmol/kg; in the data set filed under Rattus norvegicus [8], 20 µmol/kg; with Rattus norvegicus [10], over 300 µmol/kg; in the data set listed under Rattus norvegicus [13], 8 µmol/kg. Also, the results for the ED50 in the data set listed under Rattus norvegicus [15] and in the data set with Rattus norvegicus [18] were 40 µmol/kg and 76 µmol/kg, respectively. Also, the Kp in data set [7] was 1.5. In data set [2], the concentration at 1 h stood at 200 ng/mL. The Efficacy in the data set on Rattus norvegicus [3] is recorded as 58%. Moreover, the solubility was 0.033 µg/mL (≈ 6.88e-05 mM) in data set [9] and over 100 mg/mL in data set [12]. Also, the IC50 in [1] is 24 nM; in [14], 20.2 nM; in data set [16], 14 nM; in data set [17] it was 17 nM. In addition, the Papp in data set [11] came to 28.5 ×10⁻⁶ cm/s.

In [19], `O=C(Nc1ccc(Cl)cc1)C1=CCN(c2ncccc2Cl)CC1` gave a half-life of 1.7 h. In addition, the IC50 in data set [1] is 33 nM. Besides, the bioavailability in [20] worked out at 16%. Further, the outcome in data set [21] was Active.

Consider `COc1cccc(NC(=O)c2ccc(-c3ccccc3)cc2)c1`, for which the IC50 in data set [1] was 147 nM.

In the case of `CC(C)(C)c1ccc(NC(=O)C2=CCN(c3ncccc3C#N)CC2)cc1`, in data set [1], the IC50 is 78 nM.

`O=C(Nc1ccc(C(F)(F)F)cc1)C1=CCN(c2ncccc2C(F)(F)F)CC1`: the Efficacy in the data set on Rattus norvegicus [3] was determined as 35%. In addition, in data set [1], the IC50 amounted to 8 nM.

`CC(C)(C)c1ccc(NC(=O)C2=CCN(c3ccccn3)CC2)cc1`: the IC50 in data set [1] came to 27 nM.

Take `CC(C)(C)c1ccc(NC(=O)C2=CCN(c3ncccc3Cl)CC2)cc1`: in [1], the IC50 turned out to be 10 nM.

Turning to `O=C(Nc1ccc(Cl)cc1C(F)(F)F)C1=CCN(c2ncccc2Cl)CC1`, the IC50 in data set [1] turned out to be 2750 nM.

With `CC(C)(C)c1ccc(NC(=O)C2=CCN(c3nccs3)CC2)cc1`, the IC50 in data set [1] came to 14 nM.

As for `O=C(Nc1cccc2[nH]ncc12)N[C@@H]1CCc2cc(N3CCCCC3)ccc21`, the ED50 was 10 µmol/kg in the data set listed under Rattus norvegicus [4]; 12 µmol/kg in the data set with Rattus norvegicus [6]; over 300 µmol/kg in the data set with Rattus norvegicus [10]; 280 µmol/kg in the data set filed under Rattus norvegicus [13]; 165 µmol/kg in the data set listed under Rattus norvegicus [15]; 300 µmol/kg in the data set on Rattus norvegicus [18]. Besides, the partition ratio (Kp) in data set [7] was 0.008. Besides, the IC50 in data set [1] is 14 nM; in [17], 30 nM.

On to `O=C(Nc1ccc(Cl)c(Cl)c1)C1=CCN(c2ncccc2Cl)CC1`, for which, in data set [1], the IC50 was 124 nM.

As for `CC(C)(C#N)c1ccc(NC(=O)C2=CCN(c3ncccc3C(F)(F)F)CC2)cc1`, the Efficacy in the data set with Rattus norvegicus [3] was found to be 25%. Moreover, in [1], the IC50 is 41 nM.

`O=C(Nc1ccc(S(=O)(=O)C(F)(F)F)cc1)C1=CCN(c2ncccc2Cl)CC1`: the concentration at 1 h in data set [2] came to 280 ng/mL. Moreover, the Efficacy in the data set on Rattus norvegicus [3] is 63%. Also, the IC50 in data set [1] came out at 41 nM.

Turning to `O=C(Nc1ccc(Cl)cc1)C1=CCN(c2ncccc2C(F)(F)F)CC1`, in the data set with Rattus norvegicus [3], the Efficacy is listed as 40%. Also, the IC50 in data set [1] was found to be 19 nM.

In the case of `O=C(Nc1ccc(C(F)(F)F)nc1)C1=CCN(c2ncccc2C(F)(F)F)CC1`, the Efficacy in the data set with Rattus norvegicus [3] turned out to be 61%. In [1], the IC50 turned out to be 42 nM. The same compound had a bioavailability in data set [20] of 3%.

As for `CC(C)(C)c1ccc(NC(=O)N2CCN(c3ncccc3Cl)CC2)cc1`, the ED50 in the data set on Rattus norvegicus [6] and with Rattus norvegicus [10] was 8 µmol/kg in each case. Besides, in data set [7], the concentration ratio (Kp) is 5.

On to `O=C(Nc1ccc(S(=O)(=O)C(F)(F)F)cc1)C1=CCN(c2nccs2)CC1`, for which the concentration at 1 h in [2] is 2100 ng/mL. In addition, the Efficacy in the data set with Rattus norvegicus [3] stood at 37%. Also, the IC50 in [1] was found to be 95 nM.

By IC50 is commonly meant the point on the concentration scale where inhibition reaches its midpoint. Broadly, the ED50 is the dose that gives a 50% effect, or the effect in half of the subjects. What is called Kp is tissue or fluid exposure divided by exposure in the circulation. By solubility is commonly meant how much of the substance goes into solution per volume. Lower therefore signals little dissolved substance. As usually defined, the Papp is a coefficient for how fast a substance crosses the barrier. For orientation: half-life means the time needed for the level to fall by half in the phase considered. The low end stands for rapid decline, the high end for slow decline. A word on the bioavailability: it is the share of a dose that reaches the circulation, judged against a reference dose that is usually intravenous. Read a high bioavailability as good availability.
